Consider 16 compounds from ChEMBL document CHEMBL4706597, “Structure-guided optimization and mechanistic study of a class of quinazolinone-threonine hybrids as antibacterial ThrRS inhibitors” (Eur J Med Chem, 2020).

Each structure is given as a SMILES string. Values after ≈ are worked out from the molar mass of the structure shown. Active and inactive are the calls of the source. The calls are words filed in the database; no cut-off is given here.

For assay [1], the system named is Salmonella enterica. The experiment in a line: Binding affinity to Salmonella enterica Threonyl-tRNA synthetase assessed as change in melting temperature at 0.5 mM incubated for 10 mins by SYPRO orange dye-based thermal shift assay. In short, it runs like this:
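SeThrRS 8 μM in 100 mM HEPES pH 7.5, 150 mM NaCl, 4× SYPRO orange, with 0.5 mM compound or 0.5% DMSO blank; 25 °C for 10 min, then ramped 25 to 95 °C at 1 °C/min, fluorescence read every 30 s. Tm fitted from melt curve; ΔTm = with minus without compound; mean of three independent experiments.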

Assay [2] has as its system Salmonella enterica. The assay can be described thus: Inhibition of Salmonella enterica Threonyl-tRNA synthetase assessed as reduction in aminoacylation activity at 100 uM using L-threonine as substrate incubated for 3 hrs by Kinase-glo luminescence assay relative to control. In short, it runs like this: (§1)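 3 h at room temperature, stopped with Kinase-Glo, luminescence read. Inhibition % = (RLU compound − RLU blank)/(RLU no-enzyme − RLU blank) × 100, at 100 μM compound. IC50 run for compounds above 50% inhibition at 100 μM, fitted as 100/(1+([I]/IC50)^B). Mean of three independent assays.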
For orientation: Kinase-Glo reads ATP consumption through a luciferase reaction.

The nature of assay [3]: Inhibition of Salmonella enterica Threonyl-tRNA synthetase assessed as reduction in aminoacylation activity using L-threonine as substrate incubated for 3 hrs by Kinase-glo luminescence assay. In short, it runs like this:
as §1

For assay [4], the system named is Staphylococcus aureus. The experiment in a line: Antibacterial activity against Staphylococcus aureus ATCC 29213 assessed as reduction in bacterial growth incubated for 18 hrs by CLSI based broth microdilution assay. The class given is functional. In short, it runs like this: (§2)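 Broth microdilution per CLSI; compounds in 2-fold dilutions starting from 256 μg/mL. Defined medium: M9 with 0.4% glucose plus 100 μM of all canonical amino acids. MIC read as growth end point.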
Background: Broth dilution looks for growth in wells or tubes with falling amounts of substance.

Assay [5] relates to Staphylococcus aureus. The experiment in a line: Antibacterial activity against methicillin-resistant Staphylococcus aureus R3708 assessed as reduction in bacterial growth incubated for 18 hrs by CLSI based broth microdilution assay. The class given is functional. The gist of the method:
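Broth microdilution under CLSI conditions, with 2-fold compound dilutions starting at 256 μg/mL. Medium was M9 with 0.4% glucose, supplemented with 100 μM of all canonical amino acids.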

For a further assay, the system named is Enterococcus faecalis. The assay can be described thus: Antibacterial activity against Enterococcus faecalis ATCC 29212 assessed as reduction in bacterial growth incubated for 18 hrs by CLSI based broth microdilution assay. The assay is classed as functional. The gist of the method:
as §2

Another assay has as its system Escherichia coli. The assay can be described thus: Antibacterial activity against Escherichia coli ATCC 25922 assessed as reduction in bacterial growth incubated for 18 hrs by CLSI based broth microdilution assay. The assay is classed as functional. The gist of the method:
as §2

For assay [6], the system named is Salmonella enterica. The experiment in a line: Antibacterial activity against Salmonella enterica 87 assessed as reduction in bacterial growth incubated for 18 hrs by CLSI based broth microdilution assay. The class given is functional. In short, it runs like this:
as §2

A further assay has as its system Pseudomonas aeruginosa. The experiment in a line: Antibacterial activity against Pseudomonas aeruginosa ATCC 27853 assessed as reduction in bacterial growth incubated for 18 hrs by CLSI based broth microdilution assay. The assay is classed as functional. In short, it runs like this:
as §2

In assay [7] the test system is Salmonella enterica. The assay can be described thus: Potency index, ratio of IC50 of parent compound to IC50 of compound for inhibition of Salmonella enterica Threonyl-tRNA synthetase assessed as reduction in aminoacylation activity using L-threonine as substrate incubated for 3 hrs by Kinase-glo luminescence assay.
Assay [8] is described as follows: Binding affinity to Salmonella enterica Threonyl-tRNA synthetase at 200 uM by isothermal titration calorimetry. In short, it runs like this:
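ITC: 20 μM SeThrRS in cell, 200 μM ligand in syringe, both in 20 mM HEPES pH 7.5, 150 mM NaCl. First injection 5 μL, then 24 × 10 μL at 180 s spacing. Ligand-into-buffer isotherm subtracted as baseline; one-site model fit gives Kd, ΔH, ΔS, N.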
Background: In ITC the heat of successive injections is recorded.

Assay [9] concerns Salmonella enterica. The experiment in a line: Inhibition of Salmonella enterica Threonyl-tRNA synthetase assessed as reduction in aminoacylation activity at 10 uM using increasing concentration of L-threonine as substrate incubated for 3 hrs by Kinase-glo luminescence assay. In short, it runs like this:
(§3)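 Aminoacylation by SeThrRS followed as ATP consumption (Kinase-Glo luminescence) after 3 h at room temperature. Inhibitor held at 10 μM while one substrate (L-Thr, tRNA^Thr or ATP, per line) was raised stepwise to test competition. Other components as in the standard assay.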

In assay [10] the test system is Salmonella enterica. The experiment in a line: Inhibition of Salmonella enterica Threonyl-tRNA synthetase assessed as reduction in aminoacylation activity at 10 uM using increasing concentration of t-RNAthr as substrate incubated for 3 hrs by Kinase-glo luminescence assay. In short, it runs like this:
as §3

Assay [11] deals with Salmonella enterica. The experiment in a line: Inhibition of Salmonella enterica Threonyl-tRNA synthetase assessed as reduction in aminoacylation activity at 10 uM using increasing concentration of ATP as substrate incubated for 3 hrs by Kinase-glo luminescence assay. In short, it runs like this: as §3

For the compound `CC(C)N[C@H](C(=O)NC/C=C/Cn1cnc2cc(Cl)c(Cl)cc2c1=O)[C@@H](C)O`, the ΔTm in the assay on Salmonella enterica [1] stood at 14.1 °C. In addition, the inhibition in the assay on Salmonella enterica [2] was determined as 63%. Moreover, in assay [3], the IC50 turned out to be 49300 nM.

Turning to `CCO[C@H](C)[C@H](N)C(=O)NC/C=C/Cn1cnc2cc(Cl)c(Cl)cc2c1=O`, the ΔTm in the assay with Salmonella enterica [1] is 0.2 °C. Moreover, the inhibition in the assay on Salmonella enterica [2] was determined as 4%.

Regarding `O=C(CC1NCCCC1O)Cn1cnc2cc(Br)c(Cl)cc2c1=O` (stereo unspecified) [HALOFUGINONE], the ΔTm in the assay with Salmonella enterica [1] is -1.5 °C. For the same compound, the inhibition with Salmonella enterica [2] came out at 4%. Besides, the MIC with Staphylococcus aureus [4] worked out at 64 µg/mL (≈ 154 µM); in the assay with Staphylococcus aureus [5], 64 µg/mL (≈ 154 µM); with Enterococcus faecalis it was 128 µg/mL (≈ 309 µM); with Escherichia coli, 128 µg/mL (≈ 309 µM); with Salmonella enterica [6], 64 µg/mL (≈ 154 µM); in the assay on Pseudomonas aeruginosa it was 64 µg/mL (≈ 154 µM).

On to `C[C@@H](O)[C@H](NCCF)C(=O)NC/C=C/Cn1cnc2cc(Cl)c(Cl)cc2c1=O`, for which, in the assay on Salmonella enterica [1], the ΔTm came to 19.1 °C. Moreover, the inhibition with Salmonella enterica [2] came to 99%. Moreover, in assay [3], the IC50 was 2500 nM. For the same compound, the MIC in the assay with Staphylococcus aureus [4] is 32 µg/mL (≈ 74.2 µM); with Staphylococcus aureus [5], 64 µg/mL (≈ 148 µM); with Enterococcus faecalis, 32 µg/mL (≈ 74.2 µM); in the assay with Escherichia coli, 32 µg/mL (≈ 74.2 µM); in the assay with Salmonella enterica [6], 32 µg/mL (≈ 74.2 µM); with Pseudomonas aeruginosa, 64 µg/mL (≈ 148 µM).

Consider `C=CCN[C@H](C(=O)NC/C=C/Cn1cnc2cc(Cl)c(Cl)cc2c1=O)[C@@H](C)O`, for which, in the assay on Salmonella enterica [1], the ΔTm turned out to be 22.1 °C. The inhibition in the assay on Salmonella enterica [2] came out at 100%. For the same compound, in assay [3], the concentration for half-maximal inhibition (IC50) is 1200 nM.

On to `N[C@@H](CO)C(=O)NC/C=C/Cn1cnc2cc(Cl)c(Cl)cc2c1=O`, for which the ΔTm in the assay with Salmonella enterica [1] worked out at 0.6 °C. In addition, the inhibition in the assay on Salmonella enterica [2] was 2%.

Regarding `C[C@@H](O)[C@H](N)C(=O)NS(=O)(=O)c1cccc(-c2ccc3[nH]ncc3c2)c1`, the MIC with Staphylococcus aureus [4], in the assay on Staphylococcus aureus [5], with Enterococcus faecalis, in the assay with Escherichia coli, in the assay with Salmonella enterica [6] and in the assay on Pseudomonas aeruginosa was above 256 µg/mL in each case.

As to `CC1(C)S[C@@H]2[C@H](NC(=O)[C@H](N)c3ccccc3)C(=O)N2[C@H]1C(=O)O` [AMPICILLIN], the results for the MIC in the assay on Escherichia coli, in the assay on Salmonella enterica [6] and with Pseudomonas aeruginosa were 1 µg/mL (≈ 2.86 µM), 1 µg/mL (≈ 2.86 µM) and 0.5 µg/mL (≈ 1.43 µM), respectively.

In the case of `CC(C)(O)[C@H](N)C(=O)NC/C=C/Cn1cnc2cc(Cl)c(Cl)cc2c1=O`, the ΔTm with Salmonella enterica [1] is 0.9 °C. The inhibition in the assay with Salmonella enterica [2] came out at 0%.

As for `C[C@H](O)[C@@H](N)C(=O)NC/C=C/Cn1cnc2cc(Cl)c(Cl)cc2c1=O`, in the assay with Salmonella enterica [1], the ΔTm stood at 0.6 °C. The inhibition in the assay with Salmonella enterica [2] stood at 6%.

Turning to `CN[C@H](C(=O)NC/C=C/Cn1cnc2cc(Cl)c(Cl)cc2c1=O)[C@@H](C)O`, the ΔTm in the assay with Salmonella enterica [1] came out at 28.4 °C. Further, in the assay on Salmonella enterica [2], the inhibition turned out to be 100%. The IC50 in [3] amounted to 500 nM. Further, the Ratio IC50 with Salmonella enterica [7] amounted to 3. The compound also showed a Kd in assay [8] of 400 nM. The inhibition result in the assay with Salmonella enterica [9], in the assay on Salmonella enterica [10] and in the assay with Salmonella enterica [11] was “Active” throughout. The MIC is 32 µg/mL (≈ 80.1 µM) in the assay on Staphylococcus aureus [4]; 32 µg/mL (≈ 80.1 µM) with Staphylococcus aureus [5]; 32 µg/mL (≈ 80.1 µM) with Enterococcus faecalis; 16 µg/mL (≈ 40.1 µM) in the assay with Escherichia coli; 16 µg/mL (≈ 40.1 µM) in the assay with Salmonella enterica [6]; 32 µg/mL (≈ 80.1 µM) in the assay on Pseudomonas aeruginosa.

Take `O=C1CC[C@H](C(=O)NC/C=C/Cn2cnc3cc(Cl)c(Cl)cc3c2=O)N1`: the ΔTm in the assay on Salmonella enterica [1] is -0.2 °C. Further, the inhibition with Salmonella enterica [2] was 0%.

Turning to `O=C1CC[C@@H](C(=O)NC/C=C/Cn2cnc3cc(Cl)c(Cl)cc3c2=O)N1`, the ΔTm in the assay with Salmonella enterica [1] was -0.4 °C. Also, the inhibition in the assay with Salmonella enterica [2] stood at 5%.

`CN[C@H](CC(C)C)C(=O)N[C@H]1C(=O)N[C@@H](CC(N)=O)C(=O)N[C@H]2C(=O)N[C@H]3C(=O)N[C@H](C(=O)N[C@H](C(=O)O)c4cc(O)cc(O)c4-c4cc3ccc4O)[C@H](O)c3ccc(c(Cl)c3)Oc3cc2cc(c3O[C@@H]2O[C@H](CO)[C@@H](O)[C@H](O)[C@H]2O[C@H]2C[C@](C)(N)[C@H](O)[C@H](C)O2)Oc2ccc(cc2Cl)[C@H]1O` [VANCOMYCIN]: in the assay with Enterococcus faecalis, the MIC is 2 µg/mL (≈ 1.38 µM).

Regarding `CCN[C@H](C(=O)NC/C=C/Cn1cnc2cc(Cl)c(Cl)cc2c1=O)[C@@H](C)O`, the ΔTm with Salmonella enterica [1] came to 22.5 °C. In addition, the inhibition in the assay on Salmonella enterica [2] worked out at 100%. Moreover, the IC50 in assay [3] was 960 nM. Also, the MIC in the assay with Staphylococcus aureus [4] came to 64 µg/mL (≈ 155 µM); in the assay with Staphylococcus aureus [5], 32 µg/mL (≈ 77.4 µM); in the assay on Enterococcus faecalis, 32 µg/mL (≈ 77.4 µM); with Escherichia coli, 16 µg/mL (≈ 38.7 µM); in the assay on Salmonella enterica [6], 32 µg/mL (≈ 77.4 µM); with Pseudomonas aeruginosa, 32 µg/mL (≈ 77.4 µM).

In the case of `C[C@@H](O)[C@H](NCC#N)C(=O)NC/C=C/Cn1cnc2cc(Cl)c(Cl)cc2c1=O`, the ΔTm in the assay on Salmonella enterica [1] came out at 18.8 °C. In the assay on Salmonella enterica [2], the inhibition was determined as 93%. The IC50 in [3] turned out to be 9600 nM.

By ΔTm is commonly meant the shift of the melting midpoint relative to a reference. One may read the inhibition as the share of the control response that was lost under treatment. The IC50 is the concentration that gives 50% inhibition. One may read the MIC as the lowest concentration found to suppress growth. By Kd is commonly meant the concentration at which binding is half-saturated.
